According to ChEMBL document CHEMBL1126171, “Synthesis of 2-(p-chlorobenzyl)-3-aryl-6-methoxybenzofurans as selective ligands for antiestrogen-binding sites. Effects on cell proliferation and cholesterol synthesis” (J Med Chem, 1992):
Each block holds one compound with its values, some of them ahead of it.

How the values were obtained:
[1] = molecular target: T1, Anti-estrogen binding site (AEBS) (Homo sapiens) (UniProt Q15125+Q9UBM7); assay: Relative binding affinity(RBA) against AEBS (Antiestrogen binding site) in rat liver; format: functional, tissue-based; details: target entry is the homologue from another species
EL4 = assay: Inhibition of [3H]thymidine incorporation into EL4 cell proliferation; format: functional, cell-based; details: Mus musculus, EL4, 48 h
Procedure, shortened: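 Treated 48 h with compound; DNA synthesis measured by [3H]thymidine incorporation, cells harvested onto filters and counted. Mean ± SEM of two experiments.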

[2] = molecular target: T1, Anti-estrogen binding site (AEBS) (Homo sapiens); assay: Displacement of [3H]tamoxifen from AEBS of EL4 cells; format: functional, cell-based; details: Mus musculus
MCF7S [3] = assay: (§1) Inhibition of [3H]thymidine incorporation into MCF-7 cells; format: functional, cell-based; details: Homo sapiens
Procedure, shortened: (§2)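 After 24 h, compound (final […], diluted from 1 mM ethanolic stock; solvent controls) and [3H]thymidine (37 kBq/well) added. Incubated 48 h, then trypsinized, harvested and counted. Mean ± SEM of two experiments.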

[4] = molecular target: T1, Anti-estrogen binding site (AEBS) (Homo sapiens); assay: Effect on cholesterol biosynthesis in EL4 cells, 5 hr incubation with 0.25 mM [3H]acetate; format: functional, cell-based; details: Mus musculus
Procedure, shortened: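 EL4 cells at 20 × 10^6 cells/mL in lipoprotein-poor RPMI given 0.25 mM [3H]acetate for 5 h, without or with compound (10^-6 M or 10^-4 M depending on compound); triplicates in two experiments. KOH/ethanol saponification at 95 °C with [14C]cholesterol recovery standard; petroleum ether extraction. Label in cholesterol as % of total cellular incorporation; % inhibition versus control; Student's t test.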

[5] = Percent of cell viability by trypan blue exclusion; format: functional
Procedure, shortened: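 Viability of EL4 cells in the [3H]acetate cholesterol-synthesis incubations (20 × 10^6 cells/mL; 5 h or 48 h with compound at 10^-7 to 10^-4 M), estimated by trypan blue exclusion.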

[6] = molecular target: T1, Anti-estrogen binding site (AEBS) (Homo sapiens); assay: Relative binding affinity (RBA) against AEBS (Antiestrogen binding site) in rat liver; format: functional, tissue-based; details: target entry is the homologue from another species
[7] = molecular target: T1, Anti-estrogen binding site (AEBS) (Homo sapiens); assay: Relative binding affinity(RBA) against AEBS (Antiestrogen binding site) using N1-S1 cells; format: functional, cell-based; details: Rattus norvegicus
[8] = molecular target: Estrogen receptor (Homo sapiens) (UniProt Q92731+P03372); assay: Relative binding affinity(RBA) against Estrogen receptor using MCF-7 cells; format: cell-based; details: MCF7
Procedure, shortened: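 Competition for ER in MCF7 whole cells suspended in phosphate-buffered saline, 3 × 10^7 cells per duplicate aliquot. Incubated with 5 nM [3H]estradiol with or without 100-fold molar excess of competitor or diethylstilbestrol, then washed and counted as for the AEBS assay. Bound label reported as % of no-competitor control. Mean ± SEM of two experiments.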

[9] = molecular target: T1, Anti-estrogen binding site (AEBS) (Homo sapiens); assay: Relative binding affinity(RBA) against AEBS (Antiestrogen binding site) using EL-4 cells; format: functional, cell-based; details: Mus musculus
[10] = molecular target: T1, Anti-estrogen binding site (AEBS) (Homo sapiens); assay: Effect on cholesterol biosynthesis in EL4 cells, 48 hr incubation with 0.25 mM [3H]acetate; format: functional, cell-based; details: Mus musculus
Procedure, shortened: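 EL4 cells at 20 × 10^6 cells/mL in lipoprotein-poor RPMI, incubated 48 h with 0.25 mM [3H]acetate ± 10^-7 M compound, in triplicate, two experiments. Stopped with KOH/ethanol, [14C]cholesterol added for recovery, saponified 95 °C 90 min. Nonsaponifiable lipids extracted in petroleum ether. Result as % of total incorporated label found in cholesterol; inhibition versus control; Student's t test.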

MCF7S [11] = assay: as §1; format: functional, cell-based; details: Homo sapiens; remark: listed apart in the source
Procedure, shortened: as §2, with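 “MCF7 cells in Hepes-buffered RPMI 1640 with 5% newborn calf serum, seeded 4500 per well. After” for “After”, “counted. […]” for “counted.”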

[12] = molecular target: T1, Anti-estrogen binding site (AEBS) (Homo sapiens); assay: Relative binding affinity(RBA) against AEBS (Antiestrogen binding site) in guinea pig uterus; format: functional, tissue-based; details: Cavia porcellus, target entry is the homologue from another species
[13] = molecular target: T1, Anti-estrogen binding site (AEBS) (Homo sapiens); assay: Relative binding affinity(RBA) against AEBS (Antiestrogen binding site) in chicken liver; details: Gallus gallus; target entry is the homologue from another species
[14] = molecular target: T1, Anti-estrogen binding site (AEBS) (Homo sapiens); assay: Relative binding affinity (RBA) against AEBS (Antiestrogen binding site) using N1-S1 cells; format: functional, cell-based; details: Rattus norvegicus
[15] = molecular target: T1, Anti-estrogen binding site (AEBS) (Homo sapiens); assay: Relative binding affinity(RBA) against AEBS (Antiestrogen binding site) in N1-S1 cells; format: functional, cell-based; details: Rattus norvegicus
[16] = molecular target: T1, Anti-estrogen binding site (AEBS) (Homo sapiens); assay: Relative binding affinity(RBA) against AEBS (Antiestrogen binding site) in MCF-7 cells; details: target entry is the homologue from another species
[17] = molecular target: T1, Anti-estrogen binding site (AEBS) (Homo sapiens); assay: Relative binding affinity(RBA) against AEBS (Antiestrogen binding site) in N1-S1 cells

SMILES: COc1ccc2c(-c3ccc(OCCN(C)C)cc3)c(Cc3ccc(Cl)cc3)oc2c1
IC50 (EL4): 950 nM | relative binding affinity (RBA) [2]: 391 | IC50 (MCF7S [3]): 5020 nM

SMILES: Oc1cccc(C(=C2CCCCC2)c2cccc(OCCN3CCCCC3)c2)c1
relative binding affinity (RBA) [1]: 10

SMILES: COc1ccc2c(-c3ccc(OCCN4CCOCC4)cc3)c(Cc3ccc(Cl)cc3)oc2c1.Cl
IC50 (EL4): 335 nM | relative binding affinity (RBA) [2]: 1830 | Activity [4]: 0.11% [middle of 6 runs] | IC50 (MCF7S [3]): 6500 nM | Cell viability [5]: 79%

SMILES: C=CC(C(=O)OCCN(CC)CC)(c1ccccc1)c1ccccc1
relative binding affinity (RBA) [6]: 10

SMILES: COc1ccc2c(c1)OCC(c1ccc(F)cc1)=C2c1ccc(OCCN2CCOCC2)cc1
relative binding affinity (RBA) [7]: 68 | relative binding affinity (RBA) [8]: < 1

SMILES: COc1ccc2c(c1)OCC(c1ccc(Br)cc1)=C2c1ccc(OCCN2CCCC2)cc1
relative binding affinity (RBA) [9]: 169 | relative binding affinity (RBA) [8]: < 1

SMILES: COc1ccc2c(-c3ccc(OCCN4CCCC4)cc3)c(Cc3ccc(Cl)cc3)oc2c1.Cl
IC50 (EL4): 475 nM | relative binding affinity (RBA) [2]: 268 | Activity [10]: 0.32% [middle of 5 runs] | Activity [4]: 0.12% [middle of 6 runs] | IC50 (MCF7S [11]): 2300 nM | Cell viability [5]: 91%

SMILES: COc1ccc2c(c1)OCC(c1ccc(F)cc1)=C2c1ccc(OCCN2CCCCC2)cc1
relative binding affinity (RBA) [14]: 161 | relative binding affinity (RBA) [8]: < 1

SMILES: COc1ccc2c(c1)OCC(c1ccc(F)cc1)=C2c1ccc(OCCN2CCCC2)cc1
relative binding affinity (RBA) [14]: 176 | relative binding affinity (RBA) [8]: < 1

SMILES: CN(C)CCOc1cccc(C(=C2CCCCC2)c2cccc(O)c2)c1
relative binding affinity (RBA) [1]: 17

SMILES: CCN(CC)CCOC(=O)C(CC(C)C)(c1ccccc1)c1ccccc1
relative binding affinity (RBA) [6]: 5

SMILES: COc1ccc2c(c1)OCC(c1ccc(Cl)cc1)=C2c1ccc(OCCN2CCCC2)cc1
relative binding affinity (RBA) [9]: 257 | relative binding affinity (RBA) [8]: < 1

SMILES: CN(C)CCOc1ccc(C2Oc3ccccc3C=C2c2ccccc2)cc1 (stereo not drawn)
relative binding affinity (RBA) [1]: 98

SMILES: CCN(CC)CCOc1cccc(C(=C2CCCCC2)c2cccc(O)c2)c1
relative binding affinity (RBA) [1]: 6

SMILES: Oc1cccc(C(=C2CCCCC2)c2cccc(OCCN3CCOCC3)c2)c1
relative binding affinity (RBA) [1]: 25

SMILES: CCN(CC)CCOc1ccc(C(C)(C)C)cc1
relative binding affinity (RBA) [1]: 0.08

SMILES: CCN(CC)CCOc1ccc(C2=C(c3ccc(F)cc3)COc3cc(OC)ccc32)cc1
relative binding affinity (RBA) [15]: 106 | relative binding affinity (RBA) [8]: < 1

SMILES: CCCC(C(=O)OCCN(CC)CC)(c1ccccc1)c1ccccc1
relative binding affinity (RBA) [6]: 12

SMILES: O=C(c1ccc(OCCN2CCCC2)cc1)c1c(-c2ccc(O)cc2)sc2cc(O)ccc12
relative binding affinity (RBA) [8]: 115 | relative binding affinity (RBA) [16]: 19

SMILES: CCN(CC)CCOc1ccc(Cc2ccccc2)cc1
relative binding affinity (RBA) [6]: 0.06

Second part, the compound after the results:

relative binding affinity (RBA) [1]: 225
SMILES: C1=C(c2ccccc2)C(c2ccc(OCCN3CCCCC3)cc2)Oc2ccccc21 (stereo not drawn)

relative binding affinity (RBA) [1]: 23
SMILES: COc1ccc2c(-c3ccc(OCCN4CCCC4)cc3)c(-c3ccccc3)oc2c1

relative binding affinity (RBA) [1]: 1170
SMILES: CC/C(=C(\c1ccccc1)c1ccc(OCCN2CCOCC2)cc1)c1ccccc1

relative binding affinity (RBA) [1]: 434
SMILES: CC/C(=C(\c1ccccc1)c1ccc(OCCN2CCCC2)cc1)c1ccccc1

relative binding affinity (RBA) [12]: 124 | relative binding affinity (RBA) [1]: 90 | relative binding affinity (RBA) [13]: 183
SMILES: COc1ccc2c(c1)CCC(c1ccccc1)=C2c1ccc(OCCN2CCCC2)cc1

relative binding affinity (RBA) [1]: 46
SMILES: COc1ccc2c(c1)OC(C)(C)[C@@H](c1ccccc1)[C@H]2c1ccc(OCCN2CCCC2)cc1

relative binding affinity (RBA) [9]: 557 | relative binding affinity (RBA) [8]: < 1
SMILES: COc1ccc2c(c1)OCC(c1ccccc1)=C2c1ccc(OCCN2CCCC2)cc1

relative binding affinity (RBA) [1]: 134
SMILES: C1=C(c2ccccc2)C(c2ccc(OCCN3CCCC3)cc2)Oc2ccccc21 (stereo not drawn)

relative binding affinity (RBA) [1]: 19
SMILES: COc1ccc2c(c1)OC(C)(C)[C@H](c1ccccc1)[C@H]2c1ccc(OCCN2CCCC2)cc1

relative binding affinity (RBA) [1]: 540
SMILES: CC/C(=C(\c1ccccc1)c1ccc(OCCN2CCN(C)CC2)cc1)c1ccccc1

relative binding affinity (RBA) [6]: 21 | relative binding affinity (RBA) [17]: 46
SMILES: CC/C(=C(\c1ccccc1)c1ccc(OCCN(CC)CC)cc1)c1ccccc1
